Sampled rows, rich in hits. Any-hit rate of the full collection: about 2.9%.
HEK293 NFkB inh: inhibitors of the PMA/ionomycin-induced NF-kB reporter in HEK293 cells; inhibition, % at 3 µM; HEK-293 NF-kB luciferase reporter, luminescence; actives 0.21% (n = 62,000);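 active = inhibition above the mean of all tested compounds plus 3 SD, cut at about 40% in these data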;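 also: 0% = stimulated DMSO wells and 100% = 10 µM reference inhibitor 5653914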
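Signal: luciferase luminescence; Material: HEK-293 cells with stable firefly luciferase reporter driven by four HIV NF-kB elements; Probe or stimulus: PMA with ionomycin; Replication: tested once; Times: 1 h compound pretreatment, then 16 h stimulation at 37 °C, 5% CO2; Benchmarks: DMSO and 10 µM reference inhibitor; Evaluation: per-plate % inhibition versus controls.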
RORa activator: activators of human nuclear receptor RORA. CHO-K1 Gal4-RORA LBD luciferase reporter, luminescence; percent increase over mock-subtracted basal signal. activation, % at 10 µM. actives 1.5% (n = 65,000). AID 560;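 active = activation above the mean of all tested compounds plus 3 SD, cut at about 49% in these data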;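 also: 0% = DMSO-treated RORA cells and 100% = added signal equal to DMSO minus mock-transfected cells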
Target sequence (P35398 whole entry, looked up, the tested form may be a part): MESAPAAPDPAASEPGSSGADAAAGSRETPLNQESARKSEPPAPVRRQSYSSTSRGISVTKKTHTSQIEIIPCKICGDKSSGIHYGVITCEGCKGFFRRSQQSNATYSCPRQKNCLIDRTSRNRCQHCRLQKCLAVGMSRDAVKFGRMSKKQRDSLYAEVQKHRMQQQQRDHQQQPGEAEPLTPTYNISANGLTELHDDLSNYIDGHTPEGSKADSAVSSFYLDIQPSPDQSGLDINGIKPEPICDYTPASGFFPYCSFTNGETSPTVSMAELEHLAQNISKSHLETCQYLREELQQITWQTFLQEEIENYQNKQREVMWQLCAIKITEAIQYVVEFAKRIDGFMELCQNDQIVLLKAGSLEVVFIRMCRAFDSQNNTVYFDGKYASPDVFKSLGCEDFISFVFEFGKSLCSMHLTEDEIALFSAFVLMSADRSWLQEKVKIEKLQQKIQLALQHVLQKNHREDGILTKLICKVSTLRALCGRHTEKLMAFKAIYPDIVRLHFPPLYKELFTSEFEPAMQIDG
SF1 activator: activates the human nuclear receptor SF-1 | AID 522 | CHO-K1 Gal4-SF-1 LBD luciferase reporter; % increase over DMSO SF-1-specific signal | actives 1.9% (n = 65,000) | activation, % at 10 µM;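 active = activation above the mean activation of all tested compounds plus 3 SD, cut at about 50% in these data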
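Test system: CHO-K1 cells with Gal4–hSF-1 LBD chimera plus Gal4-driven luciferase; Input: 4,000 cells/well; Compound: 10 µM only; Times: 20 h compound treatment, 37 °C; Measured by: steady-glow luciferase luminescence, read after 15 min reagent incubation; Measure: percent activation versus DMSO; Control set: DMSO and mock-transfected background; Replicates: one test per compound.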
MT1-MMP txn act: activates MT1-MMP transcription. HT1080 MT1-MMP promoter luciferase reporter, luminescence, overnight; active compounds read high. activation factor at 10 µM. actives 0.16% (n = 86,000). AID 750;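 active = activation factor of at least 2 for MT1-MMP transcription at 10 µM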
Jurkat viability: cytotoxicity toward Jurkat cells. Jurkat E6.1 viability, ATP luminescence, 48 h. inhibition, % at 4 µM. AID 463. actives 1.2% (n = 56,000);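 active = inhibition above the mean inhibition of all tested compounds plus 3 SD, cut at about 28% in these data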
Numbers without * were called inactive; . = not tested or not shown.

SMILES	HEK293 NFkB inh	RORa activator	SF1 activator	MT1-MMP txn act	Jurkat viability
O=C(Nc1ccc(N2CCCC2)c(Cl)c1)c1cccnc1	.	.	.	1.8	.
COc1cc(OC)cc(-c2nc3cc(C)ccc3o2)c1	-55	57*	72*	1.3	3
CCCCOc1ncnc2c1[nH]c1ccccc12	34	-40	-34	1.6	76*
C/C(N)=C(/C#N)C(=O)CSc1nc2cc(Cl)ccc2s1	-2	-18	-8	1.4	0
Cn1nccc1C(=O)OCC(=O)Nc1nc(-c2ccccc2)cs1	6	46	50*	1.5	-7
CC(C)N(C(=O)CSc1nnc(NC(=O)c2cccs2)s1)C(C)C	.	.	.	1.2	.
CCN(Cc1ccccc1)C(=O)CCCOc1ccccc1	4	58*	32	1.5	-2
Nc1c(C(=O)c2ccccc2)oc2ccc(Br)cc12	-43	53*	140*	1.9	-8
NC(=O)c1ccc(NC(=O)c2ccc(CN3CCOCC3)cc2)cc1	.	.	.	1.4	.
CCOC(=O)N1CCN(c2cc(C)c(C(C)=O)cc2F)CC1	0	15	-14	1	2
O=C(NCCn1ccc2ccccc21)c1ccc2c(c1)OCO2	-40	76*	72*	1.4	-2
CC(C)OC1=C(OC(C)C)C(O)(C#CCN(C(=O)/C=C/c2ccccc2)C(C)(C)C)C1=O (centres undefined)	.	.	.	1.1	.
CCOC(=O)c1sc(NC(=O)C2CCCO2)c(C(=O)OC)c1C (centres undefined)	12	-13	9	1	-7
Cc1ccc(C(=O)Nc2nc(C(C)(C)C)cs2)s1	.	.	.	1.7	.
CCCCn1c(SCc2c(C)noc2C)nc2cc(S(N)(=O)=O)ccc21	42*	-16	-37	1.9	10
CCn1nccc1C(=O)Nc1ccc(Cl)cc1Cl	11	31	67*	1.3	0
Cc1ccc2nc(NC(=O)C3CCCN(S(=O)(=O)c4cnc[nH]4)C3)sc2c1 (centres undefined)	-13	54*	26	1.4	-2
CC1=CC(C)(C)Nc2ccc(OC(=O)c3cccnc3)cc21	44*	-12	10	0.8	17
Cc1cccc(N2CCN(C(=O)c3ccc(CS(=O)(=O)c4ccccc4C)o3)CC2C)c1 (centres undefined)	42*	1	11	0.5	94*
COc1ccc2c(=O)c(-c3ccccc3C)c(C)oc2c1	.	.	.	1.1	.
Cc1ccc2[nH]cc(C(=O)NCc3cccs3)c(=O)c2c1	.	.	.	1.3	.
CCC(=O)Nc1ccccc1Nc1cc(C#N)c(C#N)cc1[N+](=O)[O-]	.	.	.	1	.
CCOc1cc2[nH]c(=O)n(CC3CCC(C(=O)NC(C)CC)CC3)c(=O)c2cc1OCC (centres undefined)	12	-23	-5	1	2
COc1cccc(C2=CC(c3cccc(OC)c3OC)n3nnnc3N2)c1 (centres undefined)	16	46	14	1.1	67*
COc1ccc(-c2nc(-c3cccs3)c(-c3cccs3)[nH]2)cc1O	3	4	4	1.2	6
SMILES	HEK293 NFkB inh	RORa activator	SF1 activator	MT1-MMP txn act	Jurkat viability
CCOC(=O)C1CCCN(c2ncnc3c2cnn3-c2ccc(OC)cc2)C1 (centres undefined)	-21	42	58*	1.2	.
CCOc1ccc(OC(=O)c2cccnc2)cc1	2	10	-11	1.2	6
CCOC(=O)C1=C(CS(=O)(=O)c2ccc(F)c(C)c2)NC(=O)NC1c1ccc(O)c(O)c1 (centres undefined)	4	5	15	.	-6
Cn1c(NCc2ccccc2O)nc2ccccc21	-19	27	49	1.2	2
C=CCOc1ccc(/C=C/C(C)=N\O)cc1	-14	86*	20	1.1	0
COc1ccc(N(C)S(=O)(=O)c2cccc(C(=O)Nc3ccc(-n4cnnn4)cc3)c2)cc1	14	-4	-13	1.1	12
COc1cccc(-c2csc(NC(=O)C3CC3)n2)c1	-12	74*	60*	1.6	8
CCOC(=O)C1(C(F)(F)F)N=C(C(F)(F)F)Nc2ccccc21 (centres undefined)	.	.	.	1.1	.
O=C(c1ccc2c(c1)OCCCO2)c1cccs1	-40	22	54*	1.4	1
Cc1nc(CC(=O)Nc2nc(C(C)(C)C)cs2)cs1	-11	-1	16	1.2	2
c1csc(-c2nc3nc4ccccc4nc3n2Cc2ccc3c(c2)OCO3)c1	10	43	63*	1.5	3
CN(Cc1ccccc1)c1nc(N)c([N+](=O)[O-])c(Nc2cccc(F)c2)n1	.	.	.	1	.
COc1ccc(C2=CC(c3ccc(OC)c(OC)c3)n3nnnc3N2)c(OC)c1 (centres undefined)	4	36	2	1	4
CCOC(=O)c1[nH]c(C)c(C(=O)Nc2ccc(C)c(C)c2)c1C	-6	11	42	1.1	13
CC(C)(CC(=O)O)Cc1nc(-c2ccc(Cl)cc2)no1	22	0	63*	1.1	4
Cc1csc(NC(=O)c2cnc3ccccn3c2=O)n1	-23	34	61*	1.3	6
Cc1c(C(=O)Nc2ccncc2)oc2ccccc12	24	6	16	1.2	16
CCOC(=O)C1(N(CC)CC)Sc2cc(C)ccc2NC1=O (centres undefined)	6	27	23	1.2	36*
CCn1c(=O)c(C(=O)Nc2nc3ccccc3[nH]2)c(O)c2ccccc21	21	-18	-37	.	29*
COc1ccc(-c2noc(-c3ccccc3-c3ccccc3)n2)cc1	.	.	.	1.1	.
Cn1c(CN2CCCCC2)nc2cc(NC(=O)c3ccc(Cl)cc3)ccc21	.	.	.	1.3	.
COc1ccccc1S(=O)(=O)Cc1ccc(C(=O)N2CCN(c3ccccc3)CC2)o1	23	4	-4	1.2	-4
Cc1cccc(N2CCN(C(=O)c3ccc(Cl)c(S(=O)(=O)NCc4ccco4)c3)CC2)c1C	12	51*	53*	0.9	84*
O=C(c1cc2c(s1)-c1ccccc1OC2)N1CCCC1	-11	84*	48	1.6	-1
O=C(Nc1nc2c(ccc3ccccc32)s1)c1ccco1	-9	59*	63*	2.3*	-3
SMILES	HEK293 NFkB inh	RORa activator	SF1 activator	MT1-MMP txn act	Jurkat viability
Cc1ccccc1OCc1nc2c3cnn(C)c3ncn2n1	-22	50*	37	1.7	.
Cn1c(=O)c2c(nc(CN3CCN(c4ccc(F)cc4)CC3)n2Cc2ccccc2F)n(C)c1=O	14	33	2	1.1	-2
Cc1ccccc1-c1cc2c(nn1)-c1ccccc1C2=O	.	.	.	1.2	.
COc1ccc(NC(=O)c2ccco2)c(OC)c1	7	30	48	1.6	0
COC(=O)[C@@]1(Cc2ccc(OC)cc2)[C@H]2c3cc(C(=O)N4CCCC4)n(CCc4ccc(O)c(O)c4)c3C[C@H]2CN1C(=O)c1ccccc1	.	.	.	1.2	.
Cc1cccc(N2CCN(C(=O)C3CCN(c4nnc(-n5cccc5)s4)CC3)CC2C)c1 (centres undefined)	20	-3	12	1.1	9
CS(=O)c1nc(-c2ccc(Br)cc2)cc(-c2ccccc2)c1C#N (centres undefined)	25	-58	-61	1	100*
CCOc1ccc(-c2nc(C#N)c(NCC3CCCO3)o2)cc1 (centres undefined)	.	.	.	1.1	.

Screening results from PubChem.
